Hits are enriched below; roughly 2.4% of the tested compounds scored in any of these assays.
HTR2A ag: mouse Htr2a agonists via beta-arrestin recruitment, primary screen, cell-based, luminescence; CHO-K1 mHTR2A beta-arrestin complementation; percent of 30 µM serotonin response; activation, % at 7.6 µM; 0.66% of 360,000 active; 5-hydroxytryptamine receptor 2A (Mus musculus), P35363;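 active means activation above a run cutoff, the mean activation of all tested compounds plus 3 SD, cut at about 14% in these data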;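 further: 0% = plate median of compound wells and 100% = 30 µM serotonin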
Insulin prom up: insulin promoter activators in MIN6 cells, imaging, high-content screening, mouse beta cells; MIN6 insulin promoter-GFP reporter; stronger effect = higher value; AID 1625, 2009; z-score at 5 µM; 0.3% of 190,000 active;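 active means z-score above 3 at 5 µM with at least 500 cells counted in the well; inconclusive means wells under 500 cells, flagged as cytotoxic or low count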
Calb FLC: C. albicans growth inhibition with fluconazole, primary screen, CaCi-2 strain, Alamar Blue fluorescence | C. albicans CaCi-2 + fluconazole, 48 h | growth inhibition, % (test concentration not listed) | 0.57% of 300,000 active | AID 1979, 2009;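 active means growth inhibition above about 58% in most replicates, limit read from the data, passing the limit was not always enough; inconclusive means exactly half the replicates above a set limit; inactive means most replicates below a set limit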;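 further: all wells also contain fluconazole at 8 µg/ml as a sub-toxic cotreatment; 0% = median of DMSO wells and 100% = median of geldanamycin control wells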
SR-BI DiI-HDL act: activators of SR-BI mediated DiI-HDL uptake, primary screen, ldlA[mSR-BI] CHO cells, DiI fluorescence | activation, % at 12.5 µM | 3 h; 100 = double the neutral-control signal | 0.096% of 320,000 active;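 active means mean replicate activation of at least 60% and every replicate at or above 60%; inconclusive means mean or all-replicate condition met, but not both; inactive means mean below 60% and not all replicates reaching 60%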;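 further: 0% = median plate neutral-control signal and 100% = twice that signal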
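Assay system: LDL receptor-deficient CHO ldlA cells overexpressing murine SR-BI / Medium: BSA-supplemented, HEPES-buffered Ham's F12, pH 7.4 / Probe or stimulus: DiI-labelled HDL at 10 µg/mL final / Timing: compound with DiI-HDL co-incubation, 3 h at 37 °C / Technique: bottom-read cell fluorescence after medium removal, ex 550/em 595 nm / Measure: HDL uptake via cellular fluorescence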
beta cell repl: inducers of MIN6 beta-cell proliferation, primary screen, ATP luminescence, uHTS. MIN6 cells proliferation, ATPlite luminescence, 48 h; cells starved in 0.2% serum; 100% = growth in 10% serum. 0.29% of 330,000 active. proliferation, % at 10 µM;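 active means compounds whose signal lies at least 3.5 SD above the mean of all wells on their plate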;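 further: 0% = DMSO-treated cells in low-serum medium and 100% = 10% serum control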
SR-BI DiI inh: inhibitors of SR-BI mediated HDL lipid uptake, primary screen, ldlA[mSR-BI] cells, fluorescence, single point; Scavenger receptor class B member 1 (Mus musculus), Q61009; ldlA[mSR-BI] CHO cells, DiI-HDL uptake fluorescence, 3 h; inhibition, % at 12.5 µM; 0.96% of 320,000 active; AID 488896, 2010;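 active means mean replicate inhibition of at least 70% and a set share of replicates each scoring 70 or more; inconclusive means meets just one of the two criteria; inactive means fails both criteria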;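 further: 0% = median of neutral control wells and 100% = median of positive control wells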
Target sequence (Q61009 whole entry, looked up): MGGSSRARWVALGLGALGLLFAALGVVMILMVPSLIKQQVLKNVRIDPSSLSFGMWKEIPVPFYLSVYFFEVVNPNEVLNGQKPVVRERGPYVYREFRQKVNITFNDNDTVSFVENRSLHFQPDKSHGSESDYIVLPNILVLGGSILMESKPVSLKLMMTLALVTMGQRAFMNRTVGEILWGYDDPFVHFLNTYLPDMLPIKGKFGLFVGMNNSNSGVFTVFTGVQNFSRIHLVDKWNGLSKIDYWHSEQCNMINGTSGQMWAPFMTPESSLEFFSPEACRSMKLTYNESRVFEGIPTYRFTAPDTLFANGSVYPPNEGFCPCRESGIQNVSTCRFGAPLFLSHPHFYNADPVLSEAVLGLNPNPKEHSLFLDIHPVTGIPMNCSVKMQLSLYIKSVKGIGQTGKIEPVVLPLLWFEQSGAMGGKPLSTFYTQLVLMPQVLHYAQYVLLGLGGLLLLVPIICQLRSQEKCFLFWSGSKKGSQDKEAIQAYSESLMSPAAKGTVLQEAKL
Active calls of the source: *; ? = inconclusive; . = not tested or not shown.

SMILES | HTR2A ag | Insulin prom up | Calb FLC | SR-BI DiI-HDL act | beta cell repl | SR-BI DiI inh
COc1ccc(OC)c(-n2c(CN3CCC(C(N)=O)CC3)nc3ccccc3c2=O)c1 | -3 | 0.42 | 117* | 15 | 0 | -15
Cc1ccc(C(=O)N2CCN(Cc3nc4sc5c(c4c(=O)[nH]3)CCCC5)CC2)cc1 | -5 | . | -5 | . | -2 | .
O=C(N/N=C\c1c(O)ccc2ccccc12)c1ccc(S(=O)(=O)N2CCCCC2)cc1 | 1 | -1.1 | ? | -143 | -5 | 143*
COc1cccc(/C=N/Nc2nccnc2Cl)c1O | -6 | -3.5 | 106* | -6 | -4 | 6
COc1cc(C(=O)Nc2ccc(Cl)c(C(F)(F)F)c2)cc(OC)c1OC | -7 | 1.3 | 14 | -58 | -2 | 58
NS(=O)(=O)c1ccc(N/N=C/c2cn(-c3ccccc3)nc2-c2cccs2)c([N+](=O)[O-])c1 | 0 | -6 | -7 | -104 | -6 | 104*
O=C(c1ccc(Cl)cc1)N1CCN(S(=O)(=O)/C=C/c2ccccc2)CC1 | 6 | . | . | 28 | 0 | -28
O=[N+]([O-])c1cccc(N=Nc2ccc(O)cc2O)c1 | -3 | . | . | 5 | . | -5
O=C(/C=C/c1ccc(F)cc1)N1CCN(c2ccccn2)CC1 | 3 | . | 87* | 4 | 0 | -4
O=C1C=C(Nc2ccccc2O)c2ccccc2C1=O | -2 | . | -5 | 9 | -4 | -9
CCCCCc1cc(=O)oc2c(C(CCN3CCCCC3)c3cc(OC)c(OC)c(OC)c3)c(OC)cc(OC)c12 (configuration not stated) | -10 | . | 42 | 62* | -9 | -62
CC[C@@H](C(=O)[C@@H](C)[C@@H](O)[C@H](C)[C@@H]1O[C@@H]([C@@H](CC)C(=O)O)CC[C@@H]1C)[C@H]1O[C@]2(C=C[C@@H](O)[C@]3(CC[C@@](C)([C@H]4CC[C@](O)(CC)[C@H](C)O4)O3)O2)[C@H](C)C[C@@H]1C | 23* | . | . | 18 | . | -18
COc1ccccc1/C=C/C(=O)OCC(=O)NC1CCCCCCC1 | -5 | . | . | -2 | 0 | 2
O=S(=O)(Nc1cccc2cccnc12)c1ccc(S(=O)(=O)N2CCCC2)cc1 | -16 | 0.22 | 96* | 22 | -4 | -22
CCOc1ccc(/C=C/C(=O)c2cc(Br)ccc(=O)c2O)cc1 | 1 | 0.11 | . | -14 | . | 14
Cc1cccc(C(=O)Nc2cccc(C(=O)N/N=C/c3ccc4c(c3)OCO4)c2)c1 | -3 | . | -2 | -55 | -2 | 55
CC1CC(O)C2C3(C)CCCC2(COC3=O)C12CCC1(CCOC1=O)O2 (configuration not stated) | 7 | . | . | . | . | .
CCCCn1c(SCCN2CCCCC2)nc2c1c(=O)n(C)c(=O)n2C | 0 | . | . | . | . | .
O=[N+]([O-])c1ccc(CN2CC(N3CCC(Cc4ccccc4)CC3)CS2(=O)=O)cc1 (configuration not stated) | 2 | . | . | . | . | .
O=CNc1c(Cl)cc2c(c1Cl)Cc1cc([N+](=O)[O-])ccc1-2 | -2 | . | . | -62 | . | 62
COc1ccc(NC(=O)N2CCN(c3nc4ccccc4n3C(C)C)CC2)cc1 | 4 | 0.01 | 6 | -81 | 5 | 81*
Cc1c(C(=O)N/N=C/c2ccccn2)nnn1-c1nonc1N | 0 | . | 1 | . | -3 | .
COc1ccc(C(O)c2nc(-c3cccc(C(C)C)c3)cs2)cc1 (configuration not stated) | -6 | . | . | . | . | .
Cc1cc(CN2CCCCC2C(=O)Nc2ccc(Oc3cccnc3)cc2)oc1C (configuration not stated) | 0 | . | -2 | . | 3 | 79*
CN(C)CCCNC(NC(=O)/C=C/c1ccccc1)C(Cl)(Cl)Cl (configuration not stated) | -2 | -0.54 | 11 | 22 | 0 | -22
SMILES | HTR2A ag | Insulin prom up | Calb FLC | SR-BI DiI-HDL act | beta cell repl | SR-BI DiI inh
CCOc1ccc(S(=O)(=O)N2CCC(C(=O)NCc3ccncc3)CC2)cc1C | -4 | . | 15 | . | -2 | .
CC(C)(O)c1[nH]c2ccc(C(F)(F)F)cc2c1C(C)(C)O | 5 | . | -5 | -12 | -3 | 12
CCOC(=O)c1sc(NC(=O)Nc2ccc(Cl)cc2)cc1C | 1 | -1.6 | -12 | -76 | -3 | 76*
CN1CC(=O)N2C(c3ccc(Cl)cc3)c3[nH]c4ccccc4c3C[C@H]2C1=O (some centres not stated) | 2 | . | 16 | -50 | -6 | 50
CCCn1c(C2CCCN2c2nc(-c3cccc(Br)c3)cs2)nc2ccccc21 (configuration not stated) | -6 | . | -9 | -14 | -8 | 14
Cc1nc2c(ccc3nc(NC(=O)c4ccc5c(c4)OCCO5)sc32)s1 | 1 | -1.2 | 23 | -75 | -4 | 75*
CCOC(=O)c1c(-c2ccccc2)oc2ccc(OCC(O)CN(C)C)cc12 (configuration not stated) | -11 | . | 94* | -2 | 0 | 2
COC(=O)C[C@H]1C[C@H]2c3cc(NS(=O)(=O)c4ccc(OC)cc4)ccc3O[C@H]2[C@H](CO)O1 | -2 | . | . | . | . | .
CCOc1ccccc1/C=N/NC(=O)c1cc(C(C)C)[nH]n1 | -6 | . | 24 | -73 | 3 | 73*
COc1ccc(C)cc1NC(=O)NNC(=O)c1cc2ccccc2cc1O | -8 | . | 93* | -117 | -4 | 117*
COc1cc(CN2CCN(C(=O)c3ccc(-c4ccccc4)cc3)CC2)cc(OC)c1OC | -2 | -1.3 | 11 | -84 | -2 | 84*
Cc1ccccc1Nc1nnc(SCC(=O)c2c(N)n(C3CC3)c(=O)[nH]c2=O)s1 | 4 | . | . | 17 | -1 | -17
CCN(C1CCS(=O)(=O)C1)S(=O)(=O)c1cc(C)ccc1C (configuration not stated) | 2 | . | 0 | 11 | 8 | -11
CC1CCCCC12NC(=O)N(CC(=O)OCC(=O)N(C)C1CCCCC1)C2=O (configuration not stated) | 5 | . | . | 8 | -1 | -8
COc1ccc(/C=C/C(=O)C2CC2)cc1COc1c(C)cccc1C | -1 | 0.74 | 97* | -37 | -6 | 37
Nc1ncnc(N2CCOCC2)c1N | 4 | -0.13 | -6 | -4 | -2 | 4
CCC(=O)N(C)C[C@H]1Oc2cc(-c3ccccc3F)ccc2S(=O)(=O)N([C@H](C)CO)C[C@H]1C | 2 | . | . | . | . | .
O=C(N/N=C\C=C\c1ccc([N+](=O)[O-])o1)c1cccs1 | -3 | . | 91* | -20 | -5 | 20
C=CCC(c1ccccc1)N(C(C)=O)c1ccco1 (configuration not stated) | -2 | 3.6* | -4 | 5 | 0 | -5
CCOC(=O)C(=NC1CCS(=O)(=O)C1)NNc1ccc(Br)cc1 (configuration not stated) | 0 | 0.3 | 112* | -58 | 0 | 58
COC(=O)[C@H](CCSC)NC(=O)Cn1cnc2c(NCc3ccccc3)ncnc21 | -1 | . | . | 0 | . | 0
CCN1/C(=C/c2sc(-c3ccccc3C)c[n+]2C)Sc2ccccc21 | -1 | . | 106* | -51 | . | 51
Cc1ccc(O)c(N=Cc2cc(Cc3ccccc3)cc([N+](=O)[O-])c2O)c1 | -4 | 1 | 98* | -13 | -5 | 13
CC(C)CCOC(=O)C[N+](C)(C)CCOC1CC2CCC1(C)C2(C)C (configuration not stated) | -10 | -4.7 | 103* | 29 | -6 | -29
COc1ccc(S(=O)(=O)Cc2ccc(C(=O)NC3CCCCCC3)o2)cc1 | 2 | . | 9 | 6 | -1 | -6
C=CCc1cc(/C=C2/NC(=O)N(CC(=O)OC)C2=O)cc(OC)c1O | 1 | -0.17 | 2 | -5 | -1 | 5

Assay outcomes (PubChem BioAssay)
